Experiments:
K562 = test: Relative daunomycin accumulation was determined in PgP-positive leukemic K562/R7 cells with daunomycin at a concentration of 10 uM; assay type: functional, Homo sapiens
Procedure, shortened: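 K562/R7 human leukemic cells with high Pgp (1 million/mL RPMI 1640) incubated 1 h at 37 °C with 10 µM daunomycin (final), with or without 10 µM modulator. Cells washed three times in ice-cold PBS, kept on ice, intracellular drug fluorescence read by flow cytometry. Fluorescence shift expressed relative to that of 2 µM cyclosporin A reference. Duplicates, at least three experiments.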

[1] = Effect of Chrysin Alkylation on the Binding to PgP Cytosolic Domain.; assay type: ADME
Procedure, shortened: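 Recombinant Pgp C-terminal cytosolic domain NBD2 (0.5 µM) in 20 mM potassium phosphate pH 6.8 with 0.5 M NaCl, 20% glycerol and 0.01% heptylcarbamoyl glucoside, 25 °C. Ligand titrated in aliquots up to 20 µM. Tryptophan fluorescence (ex 295 nm, em 310–360 nm) integrated; inner-filter corrected with N-acetyltryptophanamide. Curve fit gave KD and percent maximal quenching.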

[2] = Partition coefficient (logP); assay type: physicochemical; details: octanol/water
Procedure, shortened: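 Log P estimated by extrapolation from a log P vs R_M calibration curve built with quercetine and platanetine data.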

[3] = Hydrophobicity index was determined in C18 reverse phase silica gel 20 * 20 cm plates in methanol:water (8:2).; assay type: ADME
[4] = Direct binding to PgP recombinant cytosolic domain was measured by percent maximal quenching of the intrinsic fluorescence.; assay type: ADME; details: cytosol
Procedure, shortened: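 Recombinant C-terminal cytosolic NBD2 of Pgp at 0.5 µM in 20 mM potassium phosphate pH 6.8 with 0.5 M NaCl, 20% glycerol and 0.01% heptylcarbamoyl glucopyranoside detergent, 25 °C. Excitation at 295 nm, emission scanned 310–360 nm and integrated, buffer-corrected. Ligand added stepwise up to 20 µM. Inner-filter correction used N-acetyltryptophanamide. Curve fitting gave K_D and percent maximal quenching.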

| Structure (SMILES) | Kd [1] [nM] | logP [2] | Hydrophobicity index [3] | Delta Fmax [4] [%] | Relative daunomycin accumulation (K562) |
| --- | --- | --- | --- | --- | --- |
| CC(C)=CCC/C(C)=C\Cc1c(O)cc2oc(-c3ccccc3)cc(=O)c2c1O | 45 | 6.64 | 1.288 | 48.2 | 0.81 |
| O=c1cc(-c2ccccc2)oc2cc(OCc3ccccc3)cc(O)c12 | 68 | 6.42 | 1.076 | 29.3 | 0.27 |
| O=c1cc(-c2ccccc2)oc2cc(O)c(Cc3ccccc3)c(O)c12 | 340 | 6.1 | 0.754 | 72.4 | 0.09 |
| O=c1cc(-c2ccccc2)oc2c(Cc3ccccc3)c(O)cc(O)c12 | 990 | 6.1 | 0.754 | 99.1 | 0.25 |
| CC(C)Oc1c(C(C)C)c(O)c2c(=O)cc(-c3ccccc3)oc2c1C(C)C | 33 | 6.84 | 1.479 | 38.4 | 0.29 |
| CC(C)Oc1cc2oc(-c3ccccc3)cc(=O)c2c(O)c1C(C)C | 280 | 6.6 | 1.248 | 44.5 | 0.29 |
| CC(C)=CCc1c(O)cc(O)c2c(=O)cc(-c3ccccc3)oc12 | 280 | 6.2 | 0.853 | 81 | 1.52 |
| COc1cc2oc(-c3ccccc3)cc(=O)c2c(O)c1C | 1300 | 6.18 | 0.842 | 57.3 | 0.3 |
| O=c1cc(-c2ccccc2)oc2cc(O)cc(O)c12 [CHRYSIN] | 13100 | 5.7 | 0.358 | 94.6 | 0.2 |
| COc1cc(O)c2c(=O)cc(-c3ccccc3)oc2c1 [TECHTOCHRYSIN] | 6300 | 6.06 | 0.719 | 68.1 | 0.23 |

Continued by falling Kd [1], values first:

| Kd [1] [nM] | logP [2] | Hydrophobicity index [3] | Delta Fmax [4] [%] | Structure (SMILES) | Relative daunomycin accumulation (K562) |
| --- | --- | --- | --- | --- | --- |
| 3100 | 5.85 | 0.512 | 46.6 | Cc1c(O)cc2oc(-c3ccccc3)cc(=O)c2c1O | 0.2 |
| 1320 | 6.24 | 0.898 | 53.2 | CC(C)Oc1cc(O)c2c(=O)cc(-c3ccccc3)oc2c1 | 0.3 |
| 300 | 6.15 | 0.812 | 83.4 | CC(C)=CCc1c(O)cc2oc(-c3ccccc3)cc(=O)c2c1O | 0.83 |
| 210 | 5.95 | 0.608 | 39 | CC(C)c1c(O)cc2oc(-c3ccccc3)cc(=O)c2c1O | 0.24 |
| 36 | 6.41 | 1.06 | 40.9 | O=c1cc(-c2ccccc2)oc2c(Cc3ccccc3)c(O)c(Cc3ccccc3)c(O)c12 | 0.39 |
| 25 | 6.71 | 1.35 | 67 | CC(C)=CCC/C(C)=C\Cc1c(O)cc(O)c2c(=O)cc(-c3ccccc3)oc12 | 0.9 |
| 15 | 6.56 | 1.296 | 21.5 | CC(C)=CCc1c(O)c(CC=C(C)C)c2oc(-c3ccccc3)cc(=O)c2c1O | 0.84 |

From ChEMBL document CHEMBL1134361, “C-Isoprenylation of flavonoids enhances binding affinity toward P-glycoprotein and modulation of cancer cell chemoresistance” (J Med Chem, 2001)
